Experimental data pooled from the literature.
Lines come from different studies, so protocols differ.
Target: MAP/microtubule affinity-regulating kinase 3 (MARK3, Homo sapiens, UniProt P27448)

Structure (SMILES) | read-out | mode | technique | concentration | measurement | value
O=C(Nc1cnc(Oc2ccc(F)cc2)nc1)N1CCc2ncccc2[C@@H]1c1ccc(F)cc1 | cell-free assay |  | competition with immobilised ligand | 1 µM | remaining binding | 100%
O=C1Nc2ccc(Cl)cc2C1=Cc1cc(Cl)c(O)c(Cl)c1 | cell-free assay |  |  | 0.5 µM | remaining signal | 81.1%
NS(=O)(=O)c1ccc(CNc2nc(Nc3cccc(NC(=O)N4CCCC4)c3)ncc2Br)cc1 | enzyme activity | inhibitor | radiometric | 1 µM | remaining activity | 63%
COc1cc2ncnc(Nc3ccc(Oc4ccccc4)cc3C)c2cc1OC | enzyme activity | inhibitor |  | 1 µM | inhibition | 8%
NS(=O)(=O)c1ccc(CNc2nc(Nc3cccc(CN4CCOCC4)c3)ncc2C2CC2)cc1 | enzyme activity | inhibitor | radiometric | 1 µM | remaining activity | 109%
Nc1c(C(=O)NCc2ccc(C(=O)NCCCC3CCCCC3)cc2)cnn1-c1ccccc1 | cell-free assay |  | competition with immobilised ligand | 0.1 µM | remaining binding | 78%
FC(F)(F)Oc1cccc(-c2cnc3ccc(-c4ccncc4)nn23)c1 | enzyme activity | inhibitor | radiometric | 5 µM | activity vs control | 95%
CN(c1ncccc1CNc1nc(Nc2ccc3c(c2)CC(=O)N3)ncc1C(F)(F)F)S(C)(=O)=O | enzyme activity | inhibitor |  | 1 µM | inhibition | 83.5%
COc1cc(Nc2cnc(C#N)c(O[C@H](C)CN(C)C)n2)ncc1-c1cnn(C)c1 | enzyme activity | inhibitor | radiometric | 10 µM | remaining activity | 69%
COc1ccc(COc2ccc(Cc3cnc(N)nc3N)cc2OC)cc1 | cell-free assay |  |  | 0.5 µM | remaining signal | 103%
Nc1ncnc2occ(-c3ccc(NC(=O)Nc4cc(C(F)(F)F)ccc4F)cc3)c12 | cell-free assay | inhibitor |  | 20 µM | remaining signal | 15%
CCN(CC)CCNC(=O)c1c(C)[nH]c(/C=C2\C(=O)Nc3ccc(F)cc32)c1C | cell-free assay |  |  | 0.5 µM | remaining signal | 30.4%
C[C@@H]1CN(c2cc(-c3n[nH]c4ccc(OC5(C)CC5)cc34)ncn2)C[C@H](C)O1 | cell-free assay |  | competition with immobilised ligand | 0.1 µM | remaining binding | 73%
Cc1nn(CC(F)(F)F)cc1Nc1ncc(C2CC2)c(NCCCNC(=O)C2CCC2)n1 | enzyme activity | inhibitor | radiometric | 1 µM | remaining activity | 96%
CS(=O)(=O)Nc1cccc(-c2csc(NC(=O)CSc3nc4nccnc4c(=O)n3CCc3ccccc3)n2)c1 | enzyme activity | inhibitor |  | 10 µM | inhibition | 1%
O=C(NCCCNc1ccnc(Nc2cccc(NC(=O)N3CCCC3)c2)n1)C1CCC1 | enzyme activity | inhibitor | radiometric | 1 µM | remaining activity | 92%
CS(=O)(=O)CCNCc1ccc(-c2ccc3ncnc(Nc4ccc(OCc5cccc(F)c5)c(Cl)c4)c3c2)o1 | cell-free assay |  |  | 0.5 µM | remaining signal | 95.9%
Cc1cc(NC(=O)c2cccc(S(F)(F)(F)(F)F)c2)cc(-n2ccn3nc(-c4cccnc4)cc23)c1 | cell-free assay |  | competition with immobilised ligand | 1 µM | remaining binding | 100%
Cc1nn(CC(F)(F)F)cc1Nc1ncc(C2CC2)c(NCc2ccc(S(N)(=O)=O)cc2)n1 | enzyme activity | inhibitor | radiometric | 1 µM | remaining activity | 111%
CNc1cccc2cc(C(=O)Nc3ccc(C(=O)O)cc3)c(=O)[nH]c12 | enzyme activity | inhibitor |  | 10 µM | inhibition | -10%
Cc1cc(C)c(-n2ccn3nc(-c4cccnc4)cc23)cc1NC(=O)c1cc(C#N)cc(S(F)(F)(F)(F)F)c1 | cell-free assay |  | competition with immobilised ligand | 0.1 µM | remaining binding | 85.1%
O=C(Nc1cnn(-c2csc(C(=O)NC3COC3)c2)c1)Nc1ccccc1Cl | enzyme activity | inhibitor |  | 5 µM | remaining activity | 98.2%
CCCCNc1ncc2c(-c3ccc(F)cc3)nn(C[C@H]3CC[C@H](N)CC3)c2n1 | target engagement in cells | inhibitor | chemoproteomics | 20 mM | inhibition | 33.9%
CCOC(=O)c1cc2cc(-c3cc(C(=O)NCc4ccc(C(=O)O)cc4)nn3C)ccc2[nH]1 | cell-free assay |  | competition with immobilised ligand | 0.1 µM | remaining binding | 93%
CN1CCc2cc(Nc3ncc(C4CC4)c(NCCCNC(=O)C4CCC4)n3)ccc2C1 | enzyme activity | inhibitor | radiometric | 1 µM | remaining activity | -4%
CN(C)CC#Cc1ccc(OCCCc2sc(N3CCc4cccc(C(=O)Nc5nc6ccccc6s5)c4C3)nc2C(=O)O)c(F)c1 | cell-free assay |  | competition with immobilised ligand | 1 µM | remaining binding | 38%
Cc1nn(CC(F)(F)F)cc1Nc1nccc(NCCCNC(=O)C2CCC2)n1 | enzyme activity | inhibitor | radiometric | 1 µM | remaining activity | 126%
CC(=O)N1CCC(c2ccc(C(=O)NC(=N)N)cc2C(F)(F)F)CC1 | cell-free assay |  | competition with immobilised ligand | 1 µM | remaining binding | 88%
O=C(NCCCNc1nc(Nc2cccc(NC(=O)N3CCCC3)c2)ncc1I)c1cccs1 | enzyme activity | inhibitor | radiometric | 1 µM | remaining activity | -4%
COc1cc(/C=C/C(=O)CC(=O)/C=C/c2ccc(O)c(OC)c2)ccc1O | enzyme activity | inhibitor |  | 1 µM | activity vs control | 90%
